Measured values published in ChEMBL document CHEMBL3352752, “Towards the development of chromone-based MEK1/2 modulators” (Eur J Med Chem, 2014).
pIC50: −log10 of the molar value. Active and inactive are the calls of the source. The calls are words filed in the database; no cut-off is given here.

Tests used:
[1] = target: Dual specificity mitogen-activated protein kinase kinase MEK1/2 (Rattus norvegicus, UniProt Q01986+P36506); test: Inhibition of MEK1/2 in rat IEC6 cells assessed as reduction in ERK1/2 loop phosphorylation dosed 30 mins before to stimulation with 10% serum for 5 mins by immunoblotting method
Outline: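 IEC-6 cells grown in DMEM/10% FBS, then made quiescent at 95% confluence in serum-free DMEM-Ham's F-12 (1:1) with 15 mM Hepes pH 7.4 and 0.1% BSA for 24 h. Compounds added in DMSO. Lysates immunoblotted for phospho-ERK1/2 (Thr202/Tyr204), with total ERK1/2 and HSC70 as loading controls. Bands quantified by densitometry. IC50 from triplicate determinations.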

[2] = Inhibition of constitutively activated GST-tagged human MEK1 S218D/[…] (MEK1DD) mutant assessed blocking of increase in bovine MBP kinase activity of recombinant His6-tagged ERK2 using [gamma32P]ATP by liquid scintillation counting method
Outline: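 GST-MEK1DD (50 ng) preincubated 30 min at 30 °C with inhibitor or vehicle and 50 μM ATP plus 5 μCi [γ-32P]ATP, in 20 mM Hepes, 10 mM MgCl2, 1 mM DTT, pH 7.4. His6-ERK2 (300 ng, E. coli-expressed) added for 30 min, then MBP (0.2 mg/mL) for 10 min. Controls run without ERK2. Stopped with Laemmli buffer. IC50 from duplicate determinations.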

[3] = target: Dual specificity mitogen-activated protein kinase kinase 1 (Homo sapiens) (UniProt Q02750); test: Inhibition of MEK1 (unknown origin) at 1 uM
Chain of Dual specificity mitogen-activated protein kinase kinase 1 (Homo sapiens) (Q02750 whole entry): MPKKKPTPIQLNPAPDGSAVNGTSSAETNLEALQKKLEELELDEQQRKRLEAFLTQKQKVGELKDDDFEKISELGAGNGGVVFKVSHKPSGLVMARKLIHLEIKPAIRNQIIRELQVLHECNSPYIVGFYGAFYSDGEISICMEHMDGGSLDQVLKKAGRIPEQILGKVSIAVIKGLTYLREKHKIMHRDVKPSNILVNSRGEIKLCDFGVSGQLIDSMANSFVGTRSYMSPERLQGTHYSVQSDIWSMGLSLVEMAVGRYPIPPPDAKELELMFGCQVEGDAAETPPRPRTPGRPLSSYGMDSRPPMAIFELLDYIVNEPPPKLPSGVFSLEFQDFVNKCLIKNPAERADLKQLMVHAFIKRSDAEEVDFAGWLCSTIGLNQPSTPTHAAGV

A-375 = test: Antiproliferative activity against human A375 cells after 5 days by WST1 assay; assay type: functional, cell-based; conditions: A-375, 120 h
Outline: (§1)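 Cells seeded at 2×10^3 (HCT 116, HT-29) or 1.2×10^3 (A-375, A549) per well in DMEM with 10% FBS, 2 mM glutamine and antibiotics. Compounds added in DMSO, with medium changed daily for 5 days. WST-1 then added for 1 h. Absorbance read at 450 nm, reference 620 nm. Triplicate wells.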

HT-29 = test: Antiproliferative activity against human HT-29 cells after 5 days by WST1 assay; assay type: functional, cell-based; conditions: HT-29, 120 h; outline: as §1
Homo sapiens = organism: Homo sapiens; test: Potency index, ratio of IC50 for PD98059 to IC50 for test compound against constitutively activated GST-tagged human MEK1 S218D/[…] (MEK1DD) mutant
A549 = test: Antiproliferative activity against human A549 cells after 5 days by WST1 assay; assay type: functional, cell-based; conditions: A549, 120 h; outline: as §1
[4] = Antiproliferative activity against human HCT116 cells after 5 days by WST1 assay; assay type: functional, cell-based; conditions: HCT-116, 120 h; outline: as §1

| IC50 [1] | pIC50 [2] | Structure (SMILES) | also measured |
| --- | --- | --- | --- |
| > 100 µM | 5.96 | COc1cccc(-c2cc(=O)c3cc(Cl)cc(NC4CCOCC4)c3o2)c1N |  |
| > 100 µM | 5.72 | CCCCNc1cc(Cl)cc2c(=O)cc(-c3cccc(OC)c3N)oc12 |  |
| > 100 µM | 5.04 | COCCCNc1cc(Cl)cc2c(=O)cc(-c3cccc(OC)c3N)oc12 |  |
| > 100 µM | 4.99 | COc1cccc(-c2cc(=O)c3cc(Cl)cc(NCCCN)c3o2)c1N |  |
| > 100 µM | 5.57 | COc1cccc(-c2cc(=O)c3cc(Cl)cc(NC(C)C)c3o2)c1N |  |
|  | 5.36 | COc1cccc(-c2cc(=O)c3cc(Cl)cc(CCCN)c3o2)c1N |  |
| 1.6 µM | 7.52 | COc1cccc(-c2cc(=O)c3cc(Cl)cc(NCCCO)c3o2)c1N | inhibition [3]: Active; pIC50 (A-375): 5.23; pIC50 (HT-29): 5.80; Ratio IC50 (Homo sapiens): < 100; pIC50 (A549): 4.92; pIC50 [4]: 4.99 |
| > 100 µM | 5.85 | COc1cccc(-c2cc(=O)c3cc(Cl)cc(NCc4ccccc4)c3o2)c1N |  |
| 4.2 µM | 5.70 | COc1cccc(-c2cc(=O)c3ccccc3o2)c1N | pIC50 (HT-29): 5.40 |
| 1 µM | 5.72 | CCOc1cccc(-c2cc(=O)c3ccccc3o2)c1N |  |
| > 100 µM | 5.17 | COc1cccc(-c2cc(=O)c3cc(Cl)cc(NCCCN(C)C)c3o2)c1N |  |
| 0.073 µM |  | COc1cccc(-c2cc(=O)c3cccc(NCC[C@H](O)CO)c3o2)c1N |  |
| > 100 µM | 5.19 | COc1cccc(-c2cc(=O)c3cc(Cl)ccc3o2)c1N |  |
| 0.097 µM |  | COc1cccc(-c2cc(=O)c3cccc(NCCCO)c3o2)c1N |  |
| 3.1 µM | 6.66 | COc1cccc(-c2cc(=O)c3cc(Cl)cc(NCC[C@H](O)CO)c3o2)c1N | pIC50 (A-375): 4.98; pIC50 (HT-29): 5.43; pIC50 (A549): 4.76; pIC50 [4]: 4.89 |
